From ChEMBL document CHEMBL5030538 (J Med Chem, 2021)
pIC50, pKi: −log10 of the molar value. Activity calls are given as the source filed them. The calls are words filed in the database; no cut-off is given here.

Legend:
[1] = Displacement of [3H]-DTG from sigma 2 receptor in guinea pig brain membranes after 120 mins by microbeta scintillation counting method
[2] = tested on: HREC; experiment: Antiangiogenic activity against HREC cells assessed as inhibition of tube formation measured after 24 hrs by matrigel based tube formation assay; type: functional, cell-based; settings: Homo sapiens
[3] = tested on: HREC; experiment: Antimigratory activity against VEGF-A stimulated HREC assessed as inhibition of cell motility at 5 uM in presence of AC927 measured after 48 hrs by wound closure assay; type: functional; settings: Homo sapiens
Procedure, shortened: (§1)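 Primary HREC grown to confluence were scratched to make a 1 mm wound and washed with PBS. They were then incubated 48 h at 37 °C in complete medium with 80 ng/mL VEGF-A and 5 μM compound, alone or with 2 μM PTZ or 2 μM AC927. Wounds were photographed by phase contrast at 0, 24 and 48 h, and closure taken as the distance both fronts moved into the wound. Mean ± SEM of three independent experiments, three wells each.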

[4] = tested on: HREC; experiment: Antimigratory activity against VEGF-A stimulated HREC assessed as wound closure at 5 uM measured after 48 hrs by wound closure assay; type: functional, tissue-based; settings: Homo sapiens
Procedure, shortened: as §1

[5] = tested on: HREC; experiment: Antimigratory activity against VEGF-A stimulated HREC assessed as wound closure at 5 uM in presence of PTZ measured after 48 hrs by wound closure assay; type: functional, tissue-based; settings: Homo sapiens
Procedure, shortened: as §1

[6] = Antiproliferative activity against VEGF-A stimulated human retinal endothelial cell assessed as reduction in cell viability measured after 24 hrs by MTT assay; type: functional; settings: HREC
[7] = Antiproliferative activity against VEGF-A stimulated human retinal endothelial cell assessed as reduction in cell viability measured after 48 hrs by MTT assay; type: functional; settings: HREC
[8] = Antiproliferative activity against VEGF-A stimulated human retinal endothelial cell assessed as reduction in cell viability measured after 72 hrs by MTT assay; type: functional; settings: HREC
[9] = Antiangiogenic activity against VEGF-A stimulated human retinal endothelial cell assessed as cell proliferation measured after 48 hrs by crystal violet assay; type: functional; settings: HREC
Procedure, shortened: (§2)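 They were then treated at 5 μM with or without 80 ng/mL VEGF-A, with DMSO as vehicle. Cells were PBS-washed, fixed in 4% paraformaldehyde, stained with 0.5% crystal violet in 20% methanol, extracted with 10% acetic acid and read at 570/590 nm. Proliferation is given as % of vehicle; triplicate.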

[10] = Antiangiogenic activity against VEGF-A stimulated Human endothelial cell assessed as cell proliferation measured after 72 hrs by crystal violet assay; type: functional, tissue-based
[11] = Antiangiogenic activity against VEGF-A stimulated human retinal endothelial cell assessed as cell proliferation measured after 24 hrs by crystal violet assay; type: functional; settings: HREC
Procedure, shortened: as §2

SMILES	pKi [1]	Activity [2]	Activity [3]	Activity [4]	pIC50 [9]	pIC50 [10]	also measured
O[C@H](CCCN1CCC(O)(c2ccc(Cl)cc2)CC1)c1ccc(F)cc1	7.49	–	–	–	–	–	–
CCCC(CCC)C(=O)O[C@@H](CCCN1CCC(O)(c2ccc(Cl)cc2)CC1)c1ccc(F)cc1	–	Active	inactive	Active	–	–	–
CCCC(CCC)C(=O)O[C@H](CCCN1CCC(O)(c2ccc(Cl)cc2)CC1)c1ccc(F)cc1	–	Active	inactive	Active	–	–	Activity [5]: inactive
CCCC(CCC)C(=O)OC(CCCN1CCC(O)(c2ccc(Cl)cc2)CC1)c1ccc(F)cc1 (racemic)	6.91	Active	–	Active	–	–	–
OC(CCCN1CCC(O)(c2ccc(Cl)cc2)CC1)c1ccc(F)cc1 (racemic) [HYDROXYHALOPERIDOL]	–	–	–	–	3.89	4.16	pIC50 [6]: < 3.70; pIC50 [7]: 3.89; pIC50 [8]: 4.16
CCCC(CCC)C(=O)O [VALPROIC ACID]	–	–	–	–	2.84	2.86	pIC50 [11]: 2.91
